Assay results as given in ChEMBL document CHEMBL5055621, “Synthesis and Characterization of the Novel Rodent-Active and CNS-Penetrant P2X7 Receptor Antagonist Lu AF27139” (J Med Chem, 2021).

Experiments:
[1] = Half life in rat at 1 mg/kg, iv and 2 mg/kg, po; type: ADME, organism-based; settings: in vivo
Method in brief: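 Rats received 1 mg/kg iv or 2 mg/kg po. The plasma concentration–time profile was analysed by a noncompartmental model to give half-life, Cmax, Tmax and absolute oral bioavailability.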

[2] = Inhibition of BzATP-induced current in rat primary microglia cells measured after repeated BzATP treatment at -60 mV at 30 nM by whole cell patch clamp assay relative to control; type: functional
Method in brief: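 Rat primary microglia were whole-cell patch-clamped at −60 mV (external pH 7.4 with 1.8 mM CaCl2; CsCl/EGTA internal pH 7.2). Currents came from 10 s applications of 300 μM BzATP, applied repeatedly. Compound was applied by gravity via capillary for 60 s, and inhibition was taken relative to the control response.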

[3] = Tmax in male rat at 3 mg/kg, po after 7 days; type: ADME, organism-based; settings: in vivo, time 7 day
[4] = Inhibition of BzATP-induced IL-1beta in rat primary microglia cells primed with LPS measured after repeated BzATP treatment by microplate reader; type: functional, tissue-based
Method in brief: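 Cortical microglia from rat (P3 pups) or mouse were plated 1 day before assay and primed with 3 EU/mL LPS for 3.5 h. Compound was added for 30 min, then BzATP (1 mM) for 30 min at 37 °C. IL-1β was measured by MesoScale assay, normalised to BCA protein, and given as mean ± SD.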

P2X purinoceptor 7 = molecular target: T1, P2X purinoceptor 7 (Mus musculus, UniProt Q9Z1M0); assay: Antagonist activity at mouse P2X7 receptor expressed in HEK293 cells assessed as inhibition of BzATP-induced calcium-flux measured after 60 mins by FLIPR analysis; type: cell-based
T1 sequence (Q9Z1M0 whole entry): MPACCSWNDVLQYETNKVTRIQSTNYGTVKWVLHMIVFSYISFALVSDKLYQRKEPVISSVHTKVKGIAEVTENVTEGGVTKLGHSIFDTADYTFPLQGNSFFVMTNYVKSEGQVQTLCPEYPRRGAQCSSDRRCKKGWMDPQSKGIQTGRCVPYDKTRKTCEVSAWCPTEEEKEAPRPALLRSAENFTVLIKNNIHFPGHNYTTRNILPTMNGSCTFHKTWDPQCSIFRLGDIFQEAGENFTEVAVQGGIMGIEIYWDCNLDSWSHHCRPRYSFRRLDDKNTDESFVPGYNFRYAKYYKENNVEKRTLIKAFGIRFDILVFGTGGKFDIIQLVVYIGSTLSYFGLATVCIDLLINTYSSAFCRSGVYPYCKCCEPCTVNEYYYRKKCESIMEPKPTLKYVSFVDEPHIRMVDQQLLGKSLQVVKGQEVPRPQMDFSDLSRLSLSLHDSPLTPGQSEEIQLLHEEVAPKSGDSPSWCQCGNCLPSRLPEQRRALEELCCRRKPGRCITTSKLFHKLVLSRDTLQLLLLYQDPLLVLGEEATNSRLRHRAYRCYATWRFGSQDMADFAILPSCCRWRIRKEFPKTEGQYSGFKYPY
Method in brief: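 Stable rat or mouse P2X7 HEK293 cells in HBSS/20 mM HEPES/2.5 mM probenecid/0.05% BSA, pH 7.4, were loaded with Fluo-4 NW (37 °C 30 min, RT 30 min). After 30 min at RT, calcium fluorescence was read by FLIPR; n ≥ 3.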

[5] = Free plasma concentration in rat at 1 mg/kg, po after 1 hr by ex vivo equilibrium dialysis; type: ADME, organism-based
Method in brief: (§1)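 Male Sprague–Dawley rats were dosed orally at 1–100 mg/kg, and total plasma concentration was measured at 1 and 2 h. This was multiplied by fraction unbound from ex vivo equilibrium dialysis; mean ± SEM, n = 3 animals.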

Cytochrome P450 2C19 = Cytochrome P450 2C19 (Homo sapiens, UniProt P33261); assay: Time dependent inhibition of CYP2C19 (unknown origin) upto 25 uM; type: ADME
[6] = molecular target: Voltage-dependent L-type calcium channel subunit alpha-1C (Homo sapiens, UniProt Q13936); assay: Inhibition of human Cav1.2 at 10 uM
Method in brief: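 Human Nav1.5, Cav1.2 and KCNQ1/minK channels were tested at 10 μM.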

[7] = Induction of CYP3A4 mRNA expression in human primary hepatocytes at 10 uM; type: ADME, cell-based, Hepatocyte
Method in brief: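 Human hepatocytes were exposed to 10 μM compound. CYP3A4 mRNA was measured as the relative increase, with rifampin at 10 μM as reference inducer.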

in vitro = settings: rat, liver microsomes
[8] = Free plasma concentration in rat at 100 mg/kg, po after 2 hrs by ex vivo equilibrium dialysis; type: ADME, organism-based; method in brief: as §1
[9] = molecular target: Adenosine receptor A2a (Homo sapiens) (UniProt P29274); assay: Displacement of [3H]-CGS 21680 from human recombinant adenosine A2A receptor at 10 uM after 120 mins by scintillation counting analysis relative to control
Rattus norvegicus = assay: Toxicity in Sprague-Dawley rat assessed as histological changes up to 150 mg/kg, po by 7 days exploratory toxicology study; type: organism-based; settings: in vivo, 168 h, time 7 day
Method in brief: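 Exploratory 7-day repeat oral toxicity study in male and female rats at doses from 3 up to 150 mg/kg po. Endpoints were macroscopic pathology, histology and hematology.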

Cytochrome P450 2D6 = Cytochrome P450 2D6 (Homo sapiens, UniProt P10635); assay: Inhibition of CYP2D6 (unknown origin) upto 25 uM; type: ADME
[10] = Free plasma concentration in rat at 10 mg/kg, po after 1 hr by ex vivo equilibrium dialysis; type: ADME, organism-based; method in brief: as §1
[11] = AUC (0 to 8 hr) in male rat at 150 mg/kg, po after 7 days; type: ADME, organism-based; parameters: time 7 day, dose 150 mg/kg, route po; settings: in vivo
Method in brief: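 Oral dosing in male Sprague-Dawley rats (150−200 g, 7-day acclimation, standard housing) in a 7-day exploratory toxicology study.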

Cytochrome P450 2C8 = molecular target: T2, Cytochrome P450 2C8 (Homo sapiens, UniProt P10632); assay: Time dependent inhibition of CYP2C8 (unknown origin) upto 25 uM; type: ADME
T2 sequence (P10632 whole entry): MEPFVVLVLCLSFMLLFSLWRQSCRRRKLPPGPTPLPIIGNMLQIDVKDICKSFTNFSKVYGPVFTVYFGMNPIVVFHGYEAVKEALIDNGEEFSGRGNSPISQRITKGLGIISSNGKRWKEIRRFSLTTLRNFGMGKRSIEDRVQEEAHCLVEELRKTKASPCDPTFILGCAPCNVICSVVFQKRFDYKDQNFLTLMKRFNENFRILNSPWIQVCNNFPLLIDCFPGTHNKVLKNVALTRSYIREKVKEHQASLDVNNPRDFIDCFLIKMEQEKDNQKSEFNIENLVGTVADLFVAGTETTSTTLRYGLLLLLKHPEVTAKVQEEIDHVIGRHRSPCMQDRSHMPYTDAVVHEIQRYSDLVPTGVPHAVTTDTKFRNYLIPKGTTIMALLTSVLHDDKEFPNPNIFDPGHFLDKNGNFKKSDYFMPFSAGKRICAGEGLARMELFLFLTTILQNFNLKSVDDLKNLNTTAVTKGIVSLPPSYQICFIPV

[12] = Cmax in male rat at 150 mg/kg, po after 7 days; type: ADME, organism-based; parameters: dose 150 mg/kg, time 7 day, route po; settings: in vivo
Cytochrome P450 2C9 = Cytochrome P450 2C9 (Homo sapiens, UniProt P11712); assay: Inhibition of CYP2C9 (unknown origin) upto 25 uM; type: ADME
Cytochrome P450 2C9, sequence (P11712 whole entry): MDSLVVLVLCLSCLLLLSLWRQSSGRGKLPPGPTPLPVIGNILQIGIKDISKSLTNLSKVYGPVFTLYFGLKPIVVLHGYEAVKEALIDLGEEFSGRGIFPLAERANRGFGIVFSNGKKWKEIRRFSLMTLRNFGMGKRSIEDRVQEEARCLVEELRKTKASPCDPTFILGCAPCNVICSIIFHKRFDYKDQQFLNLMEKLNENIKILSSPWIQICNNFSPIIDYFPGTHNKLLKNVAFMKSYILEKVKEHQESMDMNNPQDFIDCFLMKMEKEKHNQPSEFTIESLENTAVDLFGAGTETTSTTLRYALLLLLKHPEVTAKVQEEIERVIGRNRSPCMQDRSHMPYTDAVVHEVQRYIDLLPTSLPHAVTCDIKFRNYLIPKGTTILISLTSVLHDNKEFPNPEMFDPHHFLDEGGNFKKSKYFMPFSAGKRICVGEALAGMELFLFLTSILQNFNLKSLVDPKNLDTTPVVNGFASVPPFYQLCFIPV

Cytochrome P450 2D6, sequence (P10635 whole entry): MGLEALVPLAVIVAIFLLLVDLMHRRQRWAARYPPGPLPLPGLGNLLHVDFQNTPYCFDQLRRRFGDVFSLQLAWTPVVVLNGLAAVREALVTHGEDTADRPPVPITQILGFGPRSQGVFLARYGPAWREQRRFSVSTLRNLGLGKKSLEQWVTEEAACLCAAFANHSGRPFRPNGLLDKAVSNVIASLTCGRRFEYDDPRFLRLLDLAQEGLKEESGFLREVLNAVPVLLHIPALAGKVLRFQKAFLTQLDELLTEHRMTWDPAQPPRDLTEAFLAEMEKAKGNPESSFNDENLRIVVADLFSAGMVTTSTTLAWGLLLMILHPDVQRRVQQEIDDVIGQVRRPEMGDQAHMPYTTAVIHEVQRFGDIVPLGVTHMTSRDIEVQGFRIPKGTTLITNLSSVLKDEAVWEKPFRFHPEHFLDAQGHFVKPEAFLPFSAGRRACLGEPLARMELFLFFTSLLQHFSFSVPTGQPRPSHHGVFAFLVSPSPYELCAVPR
Cytochrome P450 2C19, sequence (P33261 whole entry): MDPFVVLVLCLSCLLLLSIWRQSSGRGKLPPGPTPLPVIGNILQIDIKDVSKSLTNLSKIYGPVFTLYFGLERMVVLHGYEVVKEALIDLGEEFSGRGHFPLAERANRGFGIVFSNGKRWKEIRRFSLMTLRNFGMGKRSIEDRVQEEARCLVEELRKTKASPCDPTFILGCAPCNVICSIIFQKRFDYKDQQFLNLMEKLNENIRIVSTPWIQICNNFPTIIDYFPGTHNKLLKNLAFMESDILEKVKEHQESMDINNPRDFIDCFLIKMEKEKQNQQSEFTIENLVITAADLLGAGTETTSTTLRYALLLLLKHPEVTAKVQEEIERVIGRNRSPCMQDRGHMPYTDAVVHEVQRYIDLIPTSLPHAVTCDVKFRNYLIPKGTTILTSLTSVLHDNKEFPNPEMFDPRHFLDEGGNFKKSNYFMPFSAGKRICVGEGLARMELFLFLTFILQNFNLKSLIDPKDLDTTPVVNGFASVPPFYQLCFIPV
Adenosine receptor A2a (Homo sapiens), sequence (P29274 whole entry): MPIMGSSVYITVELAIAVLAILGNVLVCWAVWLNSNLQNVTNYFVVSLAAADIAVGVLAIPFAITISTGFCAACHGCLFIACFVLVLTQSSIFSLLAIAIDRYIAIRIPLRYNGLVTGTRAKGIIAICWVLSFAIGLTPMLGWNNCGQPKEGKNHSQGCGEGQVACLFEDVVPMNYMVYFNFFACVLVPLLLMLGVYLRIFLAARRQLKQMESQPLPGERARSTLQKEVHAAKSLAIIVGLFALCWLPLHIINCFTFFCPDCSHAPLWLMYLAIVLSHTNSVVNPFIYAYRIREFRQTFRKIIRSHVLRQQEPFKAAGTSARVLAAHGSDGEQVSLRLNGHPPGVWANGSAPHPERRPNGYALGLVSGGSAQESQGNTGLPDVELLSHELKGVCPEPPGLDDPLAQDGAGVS
Voltage-dependent L-type calcium channel subunit alpha-1C, sequence (Q13936 whole entry): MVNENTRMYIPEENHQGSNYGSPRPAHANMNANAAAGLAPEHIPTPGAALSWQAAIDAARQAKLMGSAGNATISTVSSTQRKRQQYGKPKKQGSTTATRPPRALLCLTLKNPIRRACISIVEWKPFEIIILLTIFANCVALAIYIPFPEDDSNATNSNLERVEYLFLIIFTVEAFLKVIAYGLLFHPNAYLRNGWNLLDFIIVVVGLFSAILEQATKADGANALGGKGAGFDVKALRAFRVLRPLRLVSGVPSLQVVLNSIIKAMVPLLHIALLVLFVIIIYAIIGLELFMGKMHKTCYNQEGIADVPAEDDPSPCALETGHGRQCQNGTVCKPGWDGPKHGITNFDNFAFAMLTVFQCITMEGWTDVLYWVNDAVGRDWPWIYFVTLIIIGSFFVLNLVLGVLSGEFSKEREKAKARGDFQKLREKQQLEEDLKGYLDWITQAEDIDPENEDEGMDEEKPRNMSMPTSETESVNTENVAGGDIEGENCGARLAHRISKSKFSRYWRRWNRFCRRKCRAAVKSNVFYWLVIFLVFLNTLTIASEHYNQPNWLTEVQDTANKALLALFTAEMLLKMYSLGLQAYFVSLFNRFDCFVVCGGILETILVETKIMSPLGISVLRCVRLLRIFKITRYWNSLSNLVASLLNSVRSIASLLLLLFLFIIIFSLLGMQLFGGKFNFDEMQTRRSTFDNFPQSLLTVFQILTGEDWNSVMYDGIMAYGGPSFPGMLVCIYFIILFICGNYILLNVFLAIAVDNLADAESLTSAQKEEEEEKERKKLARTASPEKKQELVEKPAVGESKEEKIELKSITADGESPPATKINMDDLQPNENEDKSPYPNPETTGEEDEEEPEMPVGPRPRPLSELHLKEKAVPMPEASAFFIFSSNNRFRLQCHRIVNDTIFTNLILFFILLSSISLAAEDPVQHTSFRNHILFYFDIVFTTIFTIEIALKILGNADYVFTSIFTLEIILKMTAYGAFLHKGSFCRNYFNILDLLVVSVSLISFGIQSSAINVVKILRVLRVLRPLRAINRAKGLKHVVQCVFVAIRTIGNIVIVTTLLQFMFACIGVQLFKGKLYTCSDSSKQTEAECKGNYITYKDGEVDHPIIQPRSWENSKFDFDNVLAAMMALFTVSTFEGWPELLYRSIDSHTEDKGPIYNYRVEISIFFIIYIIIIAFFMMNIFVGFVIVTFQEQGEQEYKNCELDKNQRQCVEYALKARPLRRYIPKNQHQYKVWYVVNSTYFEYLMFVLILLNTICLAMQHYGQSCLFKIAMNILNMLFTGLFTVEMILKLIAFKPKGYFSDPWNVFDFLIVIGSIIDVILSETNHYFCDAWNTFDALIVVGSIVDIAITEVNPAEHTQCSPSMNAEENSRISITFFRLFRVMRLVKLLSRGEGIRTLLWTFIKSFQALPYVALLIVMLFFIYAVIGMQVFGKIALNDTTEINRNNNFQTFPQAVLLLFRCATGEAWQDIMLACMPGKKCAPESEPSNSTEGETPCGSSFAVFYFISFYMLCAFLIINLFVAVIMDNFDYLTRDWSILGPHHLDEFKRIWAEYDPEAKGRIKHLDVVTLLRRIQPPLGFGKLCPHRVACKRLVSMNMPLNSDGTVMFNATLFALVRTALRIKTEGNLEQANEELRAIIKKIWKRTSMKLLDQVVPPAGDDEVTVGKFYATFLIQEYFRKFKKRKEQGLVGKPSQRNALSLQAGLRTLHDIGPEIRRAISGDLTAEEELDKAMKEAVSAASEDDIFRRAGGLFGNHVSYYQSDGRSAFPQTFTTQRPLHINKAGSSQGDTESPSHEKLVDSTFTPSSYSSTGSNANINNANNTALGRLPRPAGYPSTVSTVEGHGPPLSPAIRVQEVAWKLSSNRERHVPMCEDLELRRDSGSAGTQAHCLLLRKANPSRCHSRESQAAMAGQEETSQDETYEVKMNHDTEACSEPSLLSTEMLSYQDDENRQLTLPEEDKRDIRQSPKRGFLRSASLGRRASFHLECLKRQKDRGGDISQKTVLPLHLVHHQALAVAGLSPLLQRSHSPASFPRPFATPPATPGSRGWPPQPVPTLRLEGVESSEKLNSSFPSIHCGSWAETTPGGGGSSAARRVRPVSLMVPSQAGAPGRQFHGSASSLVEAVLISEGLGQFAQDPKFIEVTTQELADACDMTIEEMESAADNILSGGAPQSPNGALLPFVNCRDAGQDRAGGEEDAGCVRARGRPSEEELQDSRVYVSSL

O=C(NC[C@H](c1ccc(Cl)cc1)N1CCOCC1)c1sc(-c2ncccn2)nc1C(F)(F)F
half-life [1]: 2.7 h
inhibition at 0.03 µM [2]: 67%
Tmax [3]: 1 h
IC50 [4]: 38 nM
IC50 (P2X purinoceptor 7): 22 nM
Cp(f) [5]: 22.4 nM
TDI (Cytochrome P450 2C19): Not Active
inhibition (INH) [6]: Not Active
Activity [7]: 26.9%
CLint scaled at 1 h, 1 µM (in vitro): 85 mL/min/kg
Cp(f) [8]: 497 nM
inhibition [9]: 34%
Activity (Rattus norvegicus): Non-Toxic
inhibition (INH) (Cytochrome P450 2D6): Not Active
Cp(f) [10]: 381 nM
AUC at 168 h [11]: 210 µM·h
TDI (Cytochrome P450 2C8): Not Active
Cmax [12]: 39600 nM
inhibition (INH) (Cytochrome P450 2C9): Not Active
